KCC2 mod – modulates chloride dependent transport by human KCC2. KCC2 cells, thallium flux FluoZin-2 fluorescence. B-score of Tl+ flux slope (higher = more flux/activation; lower = inhibition) at 10 µM. 2.2% of 190,000 active;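 active = thallium flux slope and its plate-corrected score both differing from the plate sample mean at a set confidence after two filtering rounds, in either direction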;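 note: slope of fluorescence scaled to starting intensity during 10 to 20 s after thallium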
WT yeast gro inh – growth inhibition of WT yeast, mitochondrial fusion screen; mitochondrial fusion phenotypic screen, WT strain; inhibition, % at 10 µM; 2.1% of 190,000 active; in the data active = inhibition above about 58%; tested in S. cerevisiae
Diaphorase inh – inhibits diaphorase or chemically oxidizes, flagging diaphorase assay artifacts; 0.69% of 190,000 active; diaphorase resazurin-to-resorufin fluorescence, NADH, 16 min; bacterial (C. kluyveri) enzyme, not human; inhibition, % at 20 µM; AID 1217;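 active = primary screen inhibition at 20 µM above a set limit, cut at about 50% in these data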;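 note: plate controls were DMSO with full reaction for no effect and wells lacking NADH for full effect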
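System: Diaphorase enzyme from Clostridium kluyveri | Amount: Enzyme working solution with 0.14 U/mL diaphorase | Benchmarks: No-NADH positive control and DMSO neutral control | Signal: Fluorescence of resorufin formed from resazurin, Ex 544/Em 590 nm | Schedule: 16-min room-temperature incubation before reading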
ROMK primary – modulators of human ROMK potassium channel. P48048. Tet-inducible ROMK, thallium flux fluorescence; actives lie on both sides. B-score at 10 µM. 2% of 130,000 active. AID 1918;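 active = signal ratio slope over the read window, or its plate-corrected B-score, at least 3 SD from the plate mean, either direction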;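 note: B-score of the F/F0 ratio slope over 7 to 12 s after thallium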
Target sequence (P48048 whole entry, looked up): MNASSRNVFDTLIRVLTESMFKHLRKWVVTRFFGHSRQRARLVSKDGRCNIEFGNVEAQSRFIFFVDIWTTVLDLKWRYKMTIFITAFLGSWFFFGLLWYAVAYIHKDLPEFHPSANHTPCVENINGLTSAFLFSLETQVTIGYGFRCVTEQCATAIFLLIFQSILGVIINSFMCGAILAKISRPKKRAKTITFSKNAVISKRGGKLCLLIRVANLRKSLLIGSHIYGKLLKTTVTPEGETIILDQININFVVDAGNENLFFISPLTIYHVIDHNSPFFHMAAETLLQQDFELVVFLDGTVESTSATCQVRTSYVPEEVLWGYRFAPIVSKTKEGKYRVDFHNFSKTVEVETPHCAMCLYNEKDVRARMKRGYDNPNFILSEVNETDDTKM
Diaphorase act – diaphorase activation or chemical reduction counter-screen; activation factor at 20 µM; AID 1229; 0.005% of 190,000 active; Diaphorase/resazurin coupled assay, resorufin fluorescence, 16 min; active compounds read high; 1 = vehicle wells, 0 = NADH-free wells;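 active = diaphorase activity raised at least twofold by the compound at 20 µM; inactive = activation factor below 2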
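Material: Clostridium kluyveri diaphorase, purified enzyme; Quantity: enzyme 0.07 U/mL final; Medium: HEPES pH 7.4 buffer with MgCl2 and Tween 20; Dosing: single compound dose of 20 µM, 1% DMSO final; Schedule: 16 min reaction at room temperature; Measured by: red resorufin fluorescence at 544/590 nm excitation/emission.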
L major viab – inhibitors of Leishmania major promastigote growth. Leishmania major promastigotes, resazurin fluorescence viability. inhibition, % at 10 µM. 9% of 200,000 active. AID 1063; in the data active = inhibition above about 50%;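 note: promastigotes grown with compound for 44 hours at 28 °C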
* marks the source's active call; other numbers are inactive results; . = not tested or not shown. An excerpt weighted towards active compounds, which were near 12% of everything screened.

SMILES	KCC2 mod	WT yeast gro inh	Diaphorase inh	ROMK primary	Diaphorase act	L major viab
Cc1ccc(C)c(NC(=O)c2ccccc2NS(=O)(=O)c2cc([N+](=O)[O-])ccc2C)c1	-1.6	80*	31	.	0.7	63*
CCOc1cc(C(=O)NCCCn2ccnc2)cc(OCC)c1OCC	-0.17	-11	11	0.14	0.9	54*
O=C(CCl)NC1(C(F)(F)F)C(=O)Nc2c1c(=O)[nH]c(=O)n2-c1ccccc1 (centres undefined)	0.52	.	.	.	.	.
COc1cnc(-c2ccccn2)nc1Oc1ccccc1	.	-2	5	0.0025	0.9	9
CC(=O)Nc1ccc(S(=O)(=O)N(C)CC(=O)OCC(=O)c2cc(C)n(-c3ccc4c(c3)OCO4)c2C)cc1	0.25	-12	29	-0.13	0.7	0
COc1ccccc1NC(=O)NS(=O)(=O)c1ccc(C)cc1	.	-4	6	-0.19	0.9	-4
CCOC(=O)Cc1cc(OC)c(OC)cc1Cc1cc(OC)c(OC)cc1CC(=O)OCC	0.058	-20	13	-0.22	0.9	0
CCOc1ccc(N=Nc2c(N)[nH][nH]c2=O)cc1	-0.74	9	6	.	0.9	-6
Cc1ccc(-c2[nH]c3ccccc3c2SCCNC(=O)c2ccc(S(=O)(=O)N3CCOCC3)cc2)cc1	-1.1	-1	19	-0.53	0.8	99*
CCOc1ccc(NC(=O)Cc2ccccc2)cc1	0.52	-2	-3	-0.75	1	-1
CCN(c1ccccc1)S(=O)(=O)c1ccc(OC)c(NC(=O)CNC)c1	0.075	-10	7	-1.5	0.9	7
CCOC(=O)N1CCC(N2CCCC(CO)(Cc3cccc(Cl)c3)C2)CC1 (centres undefined)	.	25	10	-1.1	0.9	87*
CCN(CC)S(=O)(=O)c1ccc(NC(=O)Cn2c(=O)sc3ccccc32)cc1	-0.23	18	16	-1.2	0.8	30
CCN(CC)c1cccc(OC2=NS(=O)(=O)c3ccccc32)c1	0.032	12	7	-0.12	0.9	80*
COCCn1c(SCC(=O)N2CCCc3ccccc32)nc2c(c1=O)SC(C)C2 (centres undefined)	0.7	-23	1	.	1	-1
CCCC(=O)N1CCN(c2ccc(NC(=O)c3ccc([N+](=O)[O-])o3)cc2Cl)CC1	.	86*	0	.	1	101*
CCOC(=O)c1c(C)[nH]c(C(=O)NCc2ccco2)c1C	-0.56	-8	12	0.38	0.9	-2
C=CCN1CC2(c3ccccc3)CN(CC=C)CC(c3ccccc3)(C1)C2=O	1.3	10	8	-0.00021	0.9	0
CCOC(=O)c1c(NC(=O)COc2ncnc3ccccc23)sc(C)c1CC	-0.9	34	14	.	0.9	16
CC(NC(=O)c1ccc(F)cc1)c1ccc(F)cc1 (centres undefined)	0.024	-14	3	.	1	56*
c1ccc2c(NCCCN3CCOCC3)c3ccccc3nc2c1	0.048	5	8	-1.1	0.9	100*
Cc1cccc(C)c1Nc1c(-c2ccccn2)nc2ccccn12	0.23	68	-10	0.025	1.1	100*
COc1ccccc1Nc1cc(C)nc2c(C)ccc([N+](=O)[O-])c12	-0.19	26	16	0.1	0.8	12
O=C(CN1CCCc2ccccc21)N/N=C/c1ccccc1O	-0.69	9	12	.	0.9	99*
COc1ccc(-n2nc3cc(C)c(N)c(Br)c3n2)cc1	1.8	2	74*	.	0.3	-2
SMILES	KCC2 mod	WT yeast gro inh	Diaphorase inh	ROMK primary	Diaphorase act	L major viab
COc1ccc(CN2CCN(Cc3cccc(OC)c3)C(CCO)C2)cc1 (centres undefined)	.	-4	11	.	0.9	71*
CC1(C)Cc2c(C#N)c(N3CCN(C(=O)c4ccccc4)CC3)nc(Cc3ccccc3)c2CO1	0.23	34	11	0.5	0.9	71*
O=C(Nc1ccc2[nH]c(=S)sc2c1)c1ccccc1	44*	-8	24	-0.046	0.8	-4
S=C(NCCCc1ccccc1)Nc1ccccc1Cl	-2.1	68*	23	-0.059	0.8	17
Cc1ccc(Sc2ccc(CN3CCCC3)cc2[N+](=O)[O-])cc1	-0.00027	46	2	-1.6	1	82*
O=C(Cc1ccc(Cl)c(Cl)c1)Nc1cccc(S(=O)(=O)N2CCOCC2)c1	0.0014	9	13	-0.49	0.9	55*
CCC(=O)c1ccc(OCC(O)CN2CCOCC2)cc1 (centres undefined)	.	2	9	.	0.9	-6
Cc1nnc(SCC(=O)NCc2ccccc2)[nH]c1=O	0.23	-1	4	.	1	-7
COc1cccc(CN2CCN(Cc3ccc4c(c3)OCCO4)CC2CCO)c1 (centres undefined)	-0.03	-12	-16	-0.17	1.2	70*
O=C(NCc1cccs1)c1ccc(CS(=O)(=O)c2ccc(Cl)cc2)o1	.	-12	13	0.014	0.9	-1
COc1ccc(C(=O)NC(=S)N2CC(C)OC(C)C2)cc1 (centres undefined)	3.3	-3	10	0.83	0.9	16
O=C(O/N=C\c1ccc(N2CCCCC2)c([N+](=O)[O-])c1)c1ccc(Cl)cc1Cl	0.056	-17	18	0.19	0.8	1
Brc1cccc(OCCOCCn2ccnc2)c1	-2.3	4	12	1.8	0.9	99*
COc1ccc2c(c1)CC/C(=C\c1ccc(OC)c(Cn3cccn3)c1)C2=O	-2.1	38	24	-0.46	0.8	98*
COc1ccccc1Nc1nnc(SCC(=O)Nc2nc(-c3ccc(F)cc3)cs2)s1	-1.5	14	5	0.65	1	-2
NCCCCCc1nnc(SCc2ccccc2Cl)o1	.	16	15	.	0.9	99*
O=C(c1ccccc1F)N(Cc1ccc2c(c1)OCO2)Cc1cc2cc3c(cc2n2nnnc12)OCO3	-1	2	7	.	0.9	87*
O=C(O)CC1(CC(=O)Nc2cc(F)ccc2Cl)CCCCC1	1	.	.	.	.	.
O=C(CN1CCCC1)NC12CC3CC(CC(C3)C1)C2	-0.13	-9	6	-0.088	0.9	51*
Cc1onc(-c2c(Cl)cccc2Cl)c1C(=O)N=C(N)N1CCCC1	-0.46	.	.	.	.	.
COc1ccc(NC(=O)C2C(c3ccccc3)C2(Cl)Cl)cc1 (centres undefined)	-1.8	.	.	.	.	.
C=CCc1c(C)c(C#N)c2nc3ccccc3n2c1NCCN(C)C	.	70*	6	-0.39	0.9	21
CCC(c1nnc(SCC(=O)Nc2ccc(C(C)=O)cc2)n1C1CCCCC1)N(C)C (centres undefined)	-0.68	2	7	-0.37	0.9	61*
CCOC(=O)C1(CC2CC2)CCN(Cc2cnc(-c3ccc(OC)cc3)nc2)CC1	-0.068	27	40	-0.76	0.6	44
COc1ccc(C(=O)Cc2ccccc2)cc1OC	.	-3	2	-0.012	1	-6

Screening results: PubChem BioAssay, several laboratories
